High-throughput results from PubChem.
Most compounds without a hit are left out; they make up all but 2.9% or so of the library.
UBC9 SUMO inh: inhibitors of in vitro SUMOylation cascade, primary screen, biochemical, HTRF, uHTS; SUMO-conjugating enzyme UBC9 (Homo sapiens), P63279; HTRF SUMOylation assay, SAE1/SAE2 + UBC9; inhibition, % at 35 µM; 0.36% of 290,000 active; in the data active means inhibition above about 50%, passing the limit was not always enough
Target sequence (P63279 whole entry, looked up): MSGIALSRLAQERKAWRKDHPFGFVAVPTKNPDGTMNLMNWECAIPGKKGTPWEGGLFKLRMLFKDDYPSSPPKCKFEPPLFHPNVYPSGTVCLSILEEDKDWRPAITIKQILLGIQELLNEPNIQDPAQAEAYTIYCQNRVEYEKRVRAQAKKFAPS
SUMO Mot1 rescue: yeast Mot1-301 growth rescue at high temperature, primary screen, SUMOylation pathway inhibitor project, S. cerevisiae, ATP luminescence, 38.5C | S. cerevisiae Mot1-301 growth rescue; percent above DMSO median, 100 means doubled | growth rescue, % at 18.8 µM | 1% of 320,000 active;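 active means every valid replicate shows activation above 250% relative to neutral control wells; inactive means the rest, any valid replicate at or below 250%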;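 further: OY570 slx delta 5 strain wells were the positive control but not used for scaling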
IMP-1 inh-1: IMP-1 metallo-beta-lactamase inhibitors, primary screen, biochemical, epi-absorbance readout, Pseudomonas aeruginosa enzyme. metallo-beta-lactamase IMP-1 (Pseudomonas aeruginosa). purified IMP-1, nitrocefin hydrolysis, epi-absorbance fluorescence. inhibition, % at 5.6 µM. 0.45% of 290,000 active;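 active means inhibition above the mean plus 3 SD of all compounds in the same screening run, cut at about 4.5% in these data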;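 further: 0% = IMP-1 with DMSO and 100% = DMSO wells lacking enzyme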
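System – purified recombinant IMP-1 beta-lactamase · Input – IMP-1 dispensed at 0.2 nM · Timing – 15 min preincubation plus 25 min reaction at 25 °C · Signal – Epi-absorbance fluorescence, 480 nm excitation, 530 nm emission · Measure – percent IMP-1 inhibition derived from blank-referenced optical density · Controls – Enzyme-plus-DMSO low control, enzyme-free DMSO high control · Replication – singlicate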
NALP1 inh: NALP1 inflammasome inhibitors in reconstituted yeast, colorimetric, S. cerevisiae, triplicate retest | S. cerevisiae NALP1/ASC/caspase-1 growth, X-gal OD620, 72 h | inhibition, % at 10 µM | 0.61% of 280,000 active | AID 2071, 2009; in the data active means inhibition mostly above about 24%, no sharp cut-off; inactive means mostly below about 32%
VIM-2 inh: VIM-2 metallo-beta-lactamase inhibitors, primary screen, biochemical, epi-absorbance readout, Pseudomonas aeruginosa enzyme | purified VIM-2, nitrocefin hydrolysis, epi-absorbance fluorescence | inhibition, % at 5.6 µM | 0.89% of 290,000 active;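 active means inhibition above the mean of all tested compounds plus 3 SD, cutoff set per screening run, cut at about 7.5% in these data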;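 further: red hydrolysis product quenches plate fluorescence so inhibitors raise well fluorescence; 0% = enzyme with DMSO and 100% = DMSO without enzyme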
DNA FID counter: compounds displacing fluorescent DNA intercalator, primary screen, artefact control for HCV NS3 helicase inhibitor project, biochemical, FID fluorescence. DNA fluorescent intercalator displacement. inhibition, % at 7.9 µM. 0.17% of 290,000 active. AID 1845, 2009; in the data active means inhibition above about 37%;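 further: 0% = vehicle and 100% = reference compound; higher means more ethidium bromide displaced from hairpin DNA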
IMP-1 inh-2: IMP-1 metallo-beta-lactamase inhibitors, confirmation, selectivity assay for selective VIM-2 inhibitor project, biochemical, epi-absorbance readout, triplicate. shares compounds with VIM-2 inh. purified IMP-1, nitrocefin hydrolysis, epi-absorbance fluorescence. inhibition, % at 5.6 µM. 1,300 tested, under 10 active; call rule not given here;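 further: 0% = enzyme with vehicle and 100% = vehicle without enzyme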
VIM-2 FRET ctr: VIM-2 inhibitors in FRET format, confirmation, artefact control for selective VIM-2 inhibitor project, biochemical, epi-absorbance artifact exclusion; inhibition, % at 5.6 µM; 23% of 1,300 active; shares compounds with VIM-2 inh; purified VIM-2, CCF2 FRET substrate hydrolysis;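 active means inhibition above the mean of all tested compounds plus 3 SD, cut at about 19% in these data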;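 further: 0% = VIM-2 plus DMSO and 100% = no enzyme wells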
TEM-1 inh: TEM-1 serine beta-lactamase inhibitors, counter-screen for VIM-2 inhibitor project, biochemical, epi-absorbance, HTS | inhibition, % at 5.6 µM | shares compounds with VIM-2 inh | Purified TEM-1, nitrocefin hydrolysis, epi-absorbance fluorescence | 3% of 1,300 active;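 active means inhibition above that campaign's mean inhibition plus 3 SD, cut at about 0.46% in these data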;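 further: 0% = TEM-1 with DMSO and 100% = TEM-1 with 100 µM potassium clavulanate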
Target sequence (P62593 whole entry, looked up): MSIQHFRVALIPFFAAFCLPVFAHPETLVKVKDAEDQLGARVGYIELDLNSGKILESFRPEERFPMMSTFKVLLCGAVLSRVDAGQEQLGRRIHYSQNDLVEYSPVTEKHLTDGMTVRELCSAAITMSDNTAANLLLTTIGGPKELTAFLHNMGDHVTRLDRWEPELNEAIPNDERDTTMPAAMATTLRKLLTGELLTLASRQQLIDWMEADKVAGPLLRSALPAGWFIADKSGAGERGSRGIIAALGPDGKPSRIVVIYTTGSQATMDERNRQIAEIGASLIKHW
VIM-2 confirm 2: VIM-2 metallo-beta-lactamase inhibitors, confirmation, biochemical, epi-absorbance, hits shared with IMP-1 screen; AID 2187, 2009; purified VIM-2, nitrocefin hydrolysis; 96% of 1,300 active; shares compounds with VIM-2 inh; inhibition, % at 5.6 µM;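 active means inhibition of the VIM-2 beta-lactamase enzyme above about 11% from the earlier first-round screen, limit read from the data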;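 further: 0% = VIM-2 with DMSO and 100% = buffer wells without enzyme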
Active calls of the source: *; / = no result given.

SMILES	UBC9 SUMO inh	SUMO Mot1 rescue	IMP-1 inh-1	NALP1 inh	VIM-2 inh	DNA FID counter	IMP-1 inh-2	VIM-2 FRET ctr	TEM-1 inh	VIM-2 confirm 2
Cc1sc2ncnc(NCCCn3ccnc3)c2c1C	26	0	-3	12	21*	0	-4	-4	-7	34*
CCOC(=O)c1c(C)n(-c2ccc(C)cc2)c2ccc(OCC(O)CN3CCN(C)CC3)cc12 (centres undefined)	-2	/	-1	14	15*	24	-3	-1	-6	26*
COc1ccc(OC)c(C2C(C(=O)c3ccco3)=C(O)C(=O)N2Cc2cccnc2)c1 (centres undefined)	7	-13	-2	3	61*	-22	-2	78*	-5	68*
O=C1N(CN2CCOCC2)c2ccccc2C12OCC(CCl)O2 (centres undefined)	-9	-5	0	-28	0	-5	/	/	/	/
CCCc1nnc(NC(=O)CCC(=O)Nc2ccc(Br)cc2)s1	/	66	-2	14	-1	-3	/	/	/	/
Cn1nc(-c2ccc(C(=O)N3CCN(CCO)CC3)cc2)c2ccccc2c1=O	-6	-1	-4	20	65*	-3	-3	2	-6	69*
COc1ccccc1CNC(=O)c1oc2ccccc2c1C	0	-10	-2	-3	-2	-30	/	/	/	/
COc1cccc(NC(=O)Cn2nc(Cc3cccnc3)c3ccccc3c2=O)c1	18	-9	1	13	0	-19	/	/	/	/
Cc1ccc2cccc(NC3OC(=O)c4ccccc43)c2n1 (centres undefined)	36	-21	-1	26	14*	6	-3	-3	-7	5
Cc1ccc(/C=C2\SC(=S)N(CC3CCCO3)C2=O)o1 (centres undefined)	-5	8	1	-5	-3	-12	/	/	/	/
CCN(CC)CCOC(=O)c1cccc2c1-c1ccccc1C2O (centres undefined)	8	10	0	16	25*	16	-5	4	-9	43*
COc1ccc(Nc2nc(N3CCCC3)nc3ccccc23)c(OC)c1	2	2	-1	8	31*	31	-2	1	-6	43*
COc1cc(S(=O)(=O)NCC2CCCO2)c(OC)cc1Cl (centres undefined)	11	-5	-4	/	-4	-2	/	/	/	/
CCc1ccc(CN(C)C(=O)c2cc(COc3cc(C)c(Cl)c(C)c3)on2)nc1	-6	-12	-4	2	-3	-48	/	/	/	/
S=C1NCCOCCNC(=S)NCCOCCOCCN1	-1	-5	-3	2	-6	7	/	/	/	/
CN(C)C(=O)c1cc(C(=O)c2ccc(F)cc2F)c[nH]1	-1	2	-1	15	1	-3	/	/	/	/
CCOc1ccccc1Nc1cc(C)nc2nc(C)nn12	-22	-3	-4	11	15*	-3	-2	-1	0.5*	28*
